Active and inactive are the calls of the source. The rule behind the calls is not given here.
How the values were obtained:
Micrococcus luteus = assay: Antimicrobial activity against Micrococcus luteus at 10 ug/ml by disk diffusion assay; assay type: functional, organism-based
Summary of the method: (§1)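 Qualitative screen on agar plates: each diterpenoid applied to disks at 10 µg/mL and tested in parallel against eight strains (B. subtilis, S. aureus, E. coli, M. luteus, S. lutea, C. albicans, C. sake, A. niger). Growth inhibition was scored as a clear inhibition zone around the disk, with zone diameter in mm as the read-out.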

Escherichia coli = assay: Antimicrobial activity against Escherichia coli at 10 ug/ml by disk diffusion assay; assay type: functional, organism-based; summary of the method: as §1
[Candida] sake = Antimicrobial activity against Candida sake at 10 ug/ml by disk diffusion assay; assay type: functional, organism-based; summary of the method: as §1
Staphylococcus aureus = assay: Antimicrobial activity against Staphylococcus aureus at 10 ug/ml by disk diffusion assay; assay type: functional, organism-based; summary of the method: as §1
Bacillus subtilis = assay: Antimicrobial activity against Bacillus subtilis at 10 ug/ml by disk diffusion assay; assay type: functional; details: for zone of inhibition at 10 µg/mL: read-out: IZ; summary of the method: as §1
Candida albicans = assay: Antimicrobial activity against Candida albicans at 10 ug/ml by disk diffusion assay; assay type: functional, organism-based; summary of the method: as §1
Aspergillus niger = assay: Antimicrobial activity against Aspergillus niger at 10 ug/ml by disk diffusion assay; assay type: functional, organism-based; summary of the method: as §1

SMILES	Activity (Micrococcus luteus)	Activity (Escherichia coli)	Activity ([Candida] sake)	Activity (Staphylococcus aureus)	Activity (Bacillus subtilis)	Activity (Candida albicans)	Activity (Aspergillus niger)	zone of inhibition at 10 µg/mL (Bacillus subtilis) [mm]
C=C1CC[C@@H]2[C@](C)(CO[C@@H]3O[C@H](CO)[C@@H](O)[C@H](O)[C@H]3O)[C@H](O)CC[C@@]2(C)[C@@H]1CCC1=CCOC1=O	inactive	inactive	inactive	inactive	inactive	inactive	inactive	
C=C1CC[C@@H]2[C@](C)(CO)[C@H](O)CC[C@@]2(C)[C@@H]1C/C=C1\C(=O)OCC1O (stereo not given in full) [ISOANDROGRAPHOLIDE]	inactive	inactive	inactive	inactive		inactive	inactive	7
C=C1CC[C@@H]2[C@](C)(CO)[C@H](O)CC[C@@]2(C)[C@@H]1C[C@@H](O)C1=CCOC1=O	inactive	inactive	inactive	inactive		inactive	inactive	7
C=C1CC[C@@H]2[C@](C)(CO)[C@H](O[C@@H]3O[C@H](CO)[C@@H](O)[C@H](O)[C@H]3O)CC[C@@]2(C)[C@@H]1C/C=C1/C(=O)OC[C@H]1O	inactive	inactive	inactive	inactive	inactive	inactive	inactive	
C=C1CC[C@@H]2[C@](C)(CO)[C@H](O)CC[C@@]2(C)[C@@H]1CCC1=CCOC1=O	inactive	inactive	inactive	inactive	inactive	inactive	inactive	
C=C1CC[C@@H]2[C@](C)(CO[C@@H]3O[C@H](CO)[C@@H](O)[C@H](O)[C@H]3O)[C@H](O)CC[C@@]2(C)[C@@H]1C/C=C1/C(=O)OC[C@H]1O	inactive	inactive	inactive	inactive	inactive	inactive	inactive	
C=C1CC[C@@H]2[C@](C)(CO[C@@H]3O[C@H](CO)[C@@H](O)[C@H](O)[C@H]3O[C@@H]3OC[C@](O)(CO)[C@H]3O)CCC[C@@]2(C)[C@@H]1CCC1=CCOC1=O	inactive	inactive	inactive	inactive	inactive	inactive	inactive	
C=C1CC[C@@H]2[C@](C)(CO[C@@H]3O[C@H](CO)[C@@H](O)[C@H](O)[C@H]3O)CCC[C@@]2(C)[C@@H]1CCC1=CCOC1=O	inactive	inactive	inactive	inactive	inactive	inactive	inactive	
C[C@]1(CO)[C@H]2CC[C@]3(CO3)[C@@H](CCC3=CCOC3=O)[C@]2(C)CC[C@H]1O	inactive	inactive	inactive	inactive	inactive	inactive	inactive	
C=C1CC[C@@H]2[C@](C)(CO)[C@H](O)CC[C@@]2(C)[C@@H]1C[C@@H](O)C1C(=O)OC[C@H]1O (stereo not given in full)	inactive	inactive	inactive	inactive	inactive	inactive	inactive	
C=C1CC[C@@H]2[C@](C)(CO)CCC[C@@]2(C)[C@@H]1CCC1=CCOC1=O [ANDROGRAPANIN]	inactive	inactive	inactive	inactive		inactive	inactive	7
C=C1CCC2C(C)(CO)C(O)CCC2(C)C1/C=C/C1=CC(C2(CCC3=CCOC3=O)C(=C)CCC3C(C)(CO)C(O)CCC32C)OC1=O (stereo not given)	inactive	inactive	inactive	inactive	inactive	inactive	inactive	
C=C1CC[C@@H]2[C@](C)(CO)[C@H](O)CC[C@@]2(C)[C@@H]1/C=C/C1=CCOC1=O	inactive	inactive	inactive	inactive		inactive	inactive	7
C[C@]1(CO)[C@H]2CC[C@H](CO)[C@@H](CCC3=CCOC3=O)[C@]2(C)CC[C@H]1O	inactive	inactive	inactive	inactive	inactive	inactive	inactive	
C=C1CC[C@@H]2[C@](C)(CO[C@@H]3O[C@H](CO)[C@@H](O)[C@H](O)[C@H]3O)[C@H](O)CC[C@@]2(C)[C@@H]1/C=C/C1=CCOC1=O	inactive	inactive	inactive	inactive	inactive	inactive	inactive	
C=C1CC[C@H]2[C@@](C)(CC[C@@H](O)[C@@]2(C)CO)[C@@H]1C(=O)/C=C1\CCOC1=O	inactive	inactive	inactive	inactive	inactive	inactive	inactive	
C=C1CC[C@@H]2C(C)(C)[C@H](O[C@@H]3O[C@H](CO)[C@@H](O)[C@H](O)[C@H]3O)CC[C@@]2(C)[C@@H]1CCC1=CCOC1=O	inactive	inactive	inactive	inactive	inactive	inactive	inactive	
C=C1CC[C@@H]2[C@](C)(CO)[C@H](O)CC[C@@]2(C)[C@@H]1C/C=C1/C(=O)OC[C@H]1O	inactive	inactive	inactive	inactive	inactive	inactive	inactive	
C=C1CC[C@@H]2[C@](C)(CO)[C@H](O)CC[C@@]2(C)[C@@H]1C(O)/C=C1\CCOC1=O (stereo not given in full)	inactive	inactive	inactive	inactive	inactive	inactive	inactive	
C=C1CC[C@H]2[C@@](C)(CCC[C@@]2(C)C(=O)O[C@@H]2O[C@H](CO)[C@@H](O)[C@H](O)[C@H]2O)[C@@H]1CC/C(=C/CO)CO	inactive	inactive	inactive	inactive	inactive	inactive	inactive	
